In ChEMBL document CHEMBL3232761, “Novel metronidazole-chalcone conjugates with potential to counter drug resistance in Trichomonas vaginalis” (Eur J Med Chem, 2014):
In brackets after ≈: the same amount, converted by molar mass.

Assays:
Trichomonas vaginalis [1] = test: Antitrichomonal activity against metronidazole-susceptible Trichomonas vaginalis clinical isolate by trypan blue staining-based cell counting; assay type: functional
Summary of the method: (§1)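 Log-phase trophozoites (grown 1 day in TYM medium with 10% heat-inactivated FBS, pH 6.8, under partial anaerobiosis at 37°C) seeded at 5 X 10³/well. Compounds dissolved in DMSO and serially diluted in TYM from 100 to 0.78 μg/ml; vehicle wells had 0.05% DMSO. Plates incubated anaerobically at 37°C, with viability followed by trypan blue counting. MIC taken at 24 h as the lowest concentration leaving all trophozoites nonviable.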

Trichomonas vaginalis [2] = test: Antitrichomonal activity against metronidazole-resistant Trichomonas vaginalis ATCC 50143 by trypan blue staining-based cell counting; assay type: functional; summary of the method: as §1
HeLa = test: Cytotoxicity against human HeLa cells after 24 hrs by MTT assay; assay type: cell-based
Summary of the method: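 HeLa cells were kept in DMEM with 10% FBS at 37°C under 5% CO₂, then seeded at 5 X 10⁴/well and grown 24 h. Medium was replaced with compound dilutions starting at 1.0 mg/ml, with 0.05% DMSO in control wells, and cells were exposed for 24 h. MTT was then added, formazan was dissolved in DMSO, and OD was read at 540 nm.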

Trichomonas vaginalis [3] = test: Ratio of metronidazole MIC to compound MIC for metronidazole-resistant Trichomonas vaginalis ATCC 50143 by trypan blue staining-based cell counting; assay type: functional
Summary of the method: (§2)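 Both T. vaginalis strains were grown in TYM medium (pH 6.8) with 10% heat-inactivated FBS, 2% vitamin mixture, penicillin and streptomycin, under partial anaerobiosis at 37°C. Log-phase trophozoites (5 X 10³/well) taken 1 day after subculture were exposed to twofold dilutions from 100 down to 0.78 μg/ml (from DMSO stocks), with 0.05% DMSO vehicle controls, anaerobically at 37°C. Viability was scored daily by trypan blue counting. MIC was the lowest concentration leaving all trophozoites nonviable at 24 h.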

Trichomonas vaginalis [4] = test: Ratio of MIC for metronidazole-resistant Trichomonas vaginalis ATCC 50143 to metronidazole-susceptible Trichomonas vaginalis clinical isolate; assay type: functional; summary of the method: as §2

Structure (SMILES)	MIC (Trichomonas vaginalis [1]) [µg/mL]	MIC (Trichomonas vaginalis [2]) [µg/mL]	IC50 (HeLa) [µg/mL]	Ratio (Trichomonas vaginalis [3])	Ratio (Trichomonas vaginalis [4])
Cc1ncc([N+](=O)[O-])n1CCOc1ccc(C(=O)/C=C/c2cc(F)cc(F)c2)cc1	1.56 (≈ 3.77 µM)	3.12 (≈ 7.56 µM)	> 1000	4	2
Cc1ncc([N+](=O)[O-])n1CCOc1ccc(C(=O)/C=C/c2cccc(Cl)c2)cc1	1.56 (≈ 3.79 µM)	3.12 (≈ 7.59 µM)	> 1000	4	2
Cc1ncc([N+](=O)[O-])n1CCOc1ccc(C(=O)/C=C/c2ccc(F)c(F)c2)cc1	1.56 (≈ 3.77 µM)	6.25 (≈ 15.1 µM)			2
Cc1ncc([N+](=O)[O-])n1CCOc1ccc(C(=O)/C=C/c2cc(F)ccc2F)cc1	1.56 (≈ 3.77 µM)	6.25 (≈ 15.1 µM)			2
COc1ccc(/C=C/C(=O)c2ccc(OCCn3c([N+](=O)[O-])cnc3C)cc2)cc1OC	1.56 (≈ 3.57 µM)	12.5 (≈ 28.6 µM)			8
Cc1ncc([N+](=O)[O-])n1CCOc1ccc(C(=O)/C=C/c2cccc(Br)c2)cc1	3.12 (≈ 6.85 µM)	3.12 (≈ 6.85 µM)		4	
Cc1ncc([N+](=O)[O-])n1CCOc1ccc(C(=O)/C=C/c2ccccc2)cc1	1.56 (≈ 4.13 µM)	50 (≈ 132 µM)			4
Cc1ncc([N+](=O)[O-])n1CCOc1ccc(C(=O)/C=C/c2ccc([N+](=O)[O-])cc2)cc1	1.56 (≈ 3.69 µM)	6.25 (≈ 14.8 µM)		2	2
Cc1ncc([N+](=O)[O-])n1CCOc1ccc(C(=O)/C=C/c2ccc(F)cc2)cc1	1.56 (≈ 3.95 µM)	6.25 (≈ 15.8 µM)			2
Cc1ncc([N+](=O)[O-])n1CCO [METRONIDAZOLE]	1.56 (≈ 9.11 µM)	12.5 (≈ 73 µM)	> 1000		8

Second part, led by results:

MIC (Trichomonas vaginalis [1]) [µg/mL]	MIC (Trichomonas vaginalis [2]) [µg/mL]	Structure (SMILES)	IC50 (HeLa) [µg/mL]	Ratio (Trichomonas vaginalis [3])	Ratio (Trichomonas vaginalis [4])
25 (≈ 63.2 µM)	100 (≈ 253 µM)	Cc1ncc([N+](=O)[O-])n1CCOc1ccc(C(=O)/C=C/c2cccc(F)c2)cc1			
3.12 (≈ 7.02 µM)	25 (≈ 56.1 µM)	Cc1ncc([N+](=O)[O-])n1CCOc1ccc(C(=O)/C=C/c2ccc(C(F)(F)F)cc2)cc1			
6.25 (≈ 15.4 µM)	12.5 (≈ 30.8 µM)	Cc1ccc(/C=C/C(=O)c2ccc(OCCn3c([N+](=O)[O-])cnc3C)cc2)cc1C			
6.25 (≈ 14 µM)	25 (≈ 56 µM)	Cc1ncc([N+](=O)[O-])n1CCOc1ccc(C(=O)/C=C/c2c(Cl)cccc2Cl)cc1			
3.12 (≈ 7.59 µM)	12.5 (≈ 30.4 µM)	Cc1ncc([N+](=O)[O-])n1CCOc1ccc(C(=O)/C=C/c2ccccc2Cl)cc1			
12.5 (≈ 28.6 µM)	12.5 (≈ 28.6 µM)	COc1ccc(OC)c(/C=C/C(=O)c2ccc(OCCn3c([N+](=O)[O-])cnc3C)cc2)c1			
6.25 (≈ 15.2 µM)	6.25 (≈ 15.2 µM)	Cc1ncc([N+](=O)[O-])n1CCOc1ccc(C(=O)/C=C/c2ccc(Cl)cc2)cc1			
3.12 (≈ 7.67 µM)	25 (≈ 61.4 µM)	COc1ccc(/C=C/C(=O)c2ccc(OCCn3c([N+](=O)[O-])cnc3C)cc2)cc1			
6.25 (≈ 14.6 µM)	25 (≈ 58.5 µM)	Cc1ncc([N+](=O)[O-])n1CCOc1ccc(C(=O)/C=C/c2cccc3ccccc23)cc1			
6.25 (≈ 14 µM)	25 (≈ 56.1 µM)	Cc1ncc([N+](=O)[O-])n1CCOc1ccc(C(=O)/C=C/c2ccccc2C(F)(F)F)cc1			
3.12 (≈ 6.85 µM)	6.25 (≈ 13.7 µM)	Cc1ncc([N+](=O)[O-])n1CCOc1ccc(C(=O)/C=C/c2ccccc2Br)cc1			
6.25 (≈ 14 µM)	12.5 (≈ 28 µM)	Cc1ncc([N+](=O)[O-])n1CCOc1ccc(C(=O)/C=C/c2ccc(Cl)cc2Cl)cc1			
6.25 (≈ 13.7 µM)	6.25 (≈ 13.7 µM)	Cc1ncc([N+](=O)[O-])n1CCOc1ccc(C(=O)/C=C/c2ccc(Br)cc2)cc1			
